Test results as given in ChEMBL document CHEMBL1148611, “Selective inhibition of matrix metalloproteinase isozymes and in vivo protection against emphysema by substituted gamma-keto carboxylic acids” (J Med Chem, 2006).
The source made the active and inactive calls. The rule behind the calls is not given here.

Experiments:
[1] = target: 72 kDa type IV collagenase (Homo sapiens, UniProt P08253); test: Inhibitory activity against MMP2
[2] = target: T1, Matrix metalloproteinase-9 (Homo sapiens, UniProt P14780); test: Inhibitory activity against MMP9
[3] = target: Macrophage metalloelastase (Homo sapiens, UniProt P39900); test: Inhibitory activity against MMP12
[4] = target: T2, Interstitial collagenase (Homo sapiens) (UniProt P03956); test: Inhibitory activity against MMP1 upto 50uM
T2 sequence (whole entry): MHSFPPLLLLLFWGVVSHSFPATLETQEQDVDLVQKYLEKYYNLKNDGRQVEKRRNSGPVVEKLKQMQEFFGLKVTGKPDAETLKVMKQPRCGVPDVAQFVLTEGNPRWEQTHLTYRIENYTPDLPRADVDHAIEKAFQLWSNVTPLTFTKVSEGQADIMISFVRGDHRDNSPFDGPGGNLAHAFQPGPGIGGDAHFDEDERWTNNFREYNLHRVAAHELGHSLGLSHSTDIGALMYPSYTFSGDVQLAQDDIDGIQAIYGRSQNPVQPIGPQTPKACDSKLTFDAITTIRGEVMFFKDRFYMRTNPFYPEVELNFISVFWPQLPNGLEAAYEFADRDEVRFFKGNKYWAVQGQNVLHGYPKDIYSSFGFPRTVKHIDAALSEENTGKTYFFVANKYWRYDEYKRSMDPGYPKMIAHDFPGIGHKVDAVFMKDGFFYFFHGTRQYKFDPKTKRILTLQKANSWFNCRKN

[5] = target: T3, Matrilysin (Homo sapiens) (UniProt P09237); test: Inhibitory activity against MMP7 upto 50uM
T3 sequence (whole entry): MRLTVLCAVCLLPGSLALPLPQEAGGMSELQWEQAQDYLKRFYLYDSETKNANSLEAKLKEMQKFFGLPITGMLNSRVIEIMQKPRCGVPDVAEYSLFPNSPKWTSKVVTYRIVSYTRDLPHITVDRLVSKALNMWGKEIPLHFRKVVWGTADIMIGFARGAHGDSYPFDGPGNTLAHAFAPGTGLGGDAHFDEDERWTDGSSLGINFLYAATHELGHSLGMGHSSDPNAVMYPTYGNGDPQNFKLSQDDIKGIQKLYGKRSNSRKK

[6] = target: T4, Matrix metalloproteinase-15 (Homo sapiens, UniProt P51511); test: Inhibitory activity against MMP15 upto 50uM
Target sequence in this assay (P51511 132-669 limits assumed): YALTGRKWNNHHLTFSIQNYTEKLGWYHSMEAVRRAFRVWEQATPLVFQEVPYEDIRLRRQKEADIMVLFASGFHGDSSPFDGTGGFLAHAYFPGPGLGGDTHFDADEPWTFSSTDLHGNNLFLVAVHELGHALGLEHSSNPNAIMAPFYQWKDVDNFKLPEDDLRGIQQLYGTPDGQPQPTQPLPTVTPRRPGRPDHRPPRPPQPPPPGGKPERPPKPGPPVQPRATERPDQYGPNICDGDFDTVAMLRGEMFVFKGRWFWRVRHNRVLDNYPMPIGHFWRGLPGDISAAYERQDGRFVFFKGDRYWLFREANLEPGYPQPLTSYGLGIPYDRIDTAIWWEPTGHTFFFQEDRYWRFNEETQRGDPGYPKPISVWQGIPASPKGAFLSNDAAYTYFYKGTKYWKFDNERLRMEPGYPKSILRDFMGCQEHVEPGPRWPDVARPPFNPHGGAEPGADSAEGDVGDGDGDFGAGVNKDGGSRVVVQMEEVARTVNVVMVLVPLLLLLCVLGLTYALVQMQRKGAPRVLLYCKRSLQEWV

[7] = target: T5, Matrix metalloproteinase-16 (Homo sapiens, UniProt P51512); test: Inhibitory activity against MMP16 upto 50uM
[8] = target: T6, Matrix metalloproteinase-26 (Homo sapiens) (UniProt Q9NRE1); test: Inhibitory activity against MMP26 upto 50uM
T6 sequence (whole entry): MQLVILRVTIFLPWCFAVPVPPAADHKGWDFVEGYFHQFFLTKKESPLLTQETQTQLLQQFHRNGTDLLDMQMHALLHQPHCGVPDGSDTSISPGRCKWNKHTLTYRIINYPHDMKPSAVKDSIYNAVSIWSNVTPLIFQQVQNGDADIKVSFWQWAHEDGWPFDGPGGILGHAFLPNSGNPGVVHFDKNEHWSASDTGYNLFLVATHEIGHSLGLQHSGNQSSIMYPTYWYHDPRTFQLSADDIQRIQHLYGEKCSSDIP

[9] = tested on: Syrian golden hamster; test: Increase in lung weight, lung volumes, relative lung volumes and right ventricular hypertropy in PPE-treated Syrian hamster at 5 mg/kg; type: functional, organism-based; set-up: dose 5 mg/kg; conditions: Mesocricetus auratus, Heart right ventricle
Summary of the method: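 Male golden Syrian hamsters with PPE-induced emphysema, compared with saline-treated controls, PPE-only animals and compound/saline-treated animals. Read-outs were wet weight of the left lung, lung volume, relative lung volume and right ventricular hypertrophy.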

[10] = target: T3, Matrilysin (Homo sapiens); test: Inhibitory activity against MMP7 upto 50 uM
[11] = target: T1, Matrix metalloproteinase-9; test: Inhibitory activity against MMP9 upto 50uM
[12] = target: T7, Matrix metalloproteinase-14 (Homo sapiens, UniProt P50281); test: Inhibitory activity against MMP14 upto 50uM
[13] = target: T7, Matrix metalloproteinase-14; test: Inhibitory activity against MMP14
[14] = target: T4, Matrix metalloproteinase-15; test: Inhibitory activity against MMP15
Target sequence in this assay (P51511 whole entry): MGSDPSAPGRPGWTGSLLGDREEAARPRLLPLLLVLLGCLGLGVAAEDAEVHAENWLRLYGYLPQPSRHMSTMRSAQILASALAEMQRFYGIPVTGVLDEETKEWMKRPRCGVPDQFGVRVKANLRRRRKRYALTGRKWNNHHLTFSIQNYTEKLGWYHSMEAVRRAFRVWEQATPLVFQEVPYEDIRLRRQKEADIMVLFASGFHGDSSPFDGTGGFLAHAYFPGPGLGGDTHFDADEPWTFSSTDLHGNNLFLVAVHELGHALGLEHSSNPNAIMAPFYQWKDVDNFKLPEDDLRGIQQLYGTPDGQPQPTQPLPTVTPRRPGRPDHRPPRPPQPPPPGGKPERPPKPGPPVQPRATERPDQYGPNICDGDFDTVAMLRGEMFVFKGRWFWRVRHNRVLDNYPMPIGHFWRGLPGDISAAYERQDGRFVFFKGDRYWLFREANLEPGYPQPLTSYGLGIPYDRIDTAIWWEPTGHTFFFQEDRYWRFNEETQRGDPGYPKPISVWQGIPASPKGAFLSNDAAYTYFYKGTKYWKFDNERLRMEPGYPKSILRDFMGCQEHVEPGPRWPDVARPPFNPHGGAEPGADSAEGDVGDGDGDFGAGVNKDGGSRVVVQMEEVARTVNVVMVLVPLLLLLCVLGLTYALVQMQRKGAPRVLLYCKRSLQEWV

[15] = target: T5, Matrix metalloproteinase-16; test: Inhibitory activity against MMP16
[16] = target: T8, Matrix metalloproteinase-26 (Homo sapiens, UniProt Q9NRE1); test: Inhibitory activity against MMP26
T8 sequence (Q9NRE1 whole entry): T6 sequence (whole entry)

T1 sequence (P14780 whole entry): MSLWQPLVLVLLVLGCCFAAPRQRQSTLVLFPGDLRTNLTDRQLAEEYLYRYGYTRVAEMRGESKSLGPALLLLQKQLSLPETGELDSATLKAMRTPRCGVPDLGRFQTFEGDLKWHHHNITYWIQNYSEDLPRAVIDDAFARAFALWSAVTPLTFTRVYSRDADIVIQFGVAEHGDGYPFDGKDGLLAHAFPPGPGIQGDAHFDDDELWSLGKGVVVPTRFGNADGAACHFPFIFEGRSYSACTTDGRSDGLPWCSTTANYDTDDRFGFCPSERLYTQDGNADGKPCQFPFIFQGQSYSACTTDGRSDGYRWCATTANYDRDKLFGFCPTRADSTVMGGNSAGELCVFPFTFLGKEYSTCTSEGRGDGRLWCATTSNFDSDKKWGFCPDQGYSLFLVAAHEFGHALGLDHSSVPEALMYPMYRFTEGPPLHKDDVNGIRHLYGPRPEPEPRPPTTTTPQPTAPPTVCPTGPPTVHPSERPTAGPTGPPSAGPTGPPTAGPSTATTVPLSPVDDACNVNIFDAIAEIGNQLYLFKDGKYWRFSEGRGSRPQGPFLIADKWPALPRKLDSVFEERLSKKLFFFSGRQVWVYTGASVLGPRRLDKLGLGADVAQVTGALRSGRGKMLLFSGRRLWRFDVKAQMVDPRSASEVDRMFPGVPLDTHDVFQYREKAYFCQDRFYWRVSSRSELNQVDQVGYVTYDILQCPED
T5 sequence (P51512 whole entry): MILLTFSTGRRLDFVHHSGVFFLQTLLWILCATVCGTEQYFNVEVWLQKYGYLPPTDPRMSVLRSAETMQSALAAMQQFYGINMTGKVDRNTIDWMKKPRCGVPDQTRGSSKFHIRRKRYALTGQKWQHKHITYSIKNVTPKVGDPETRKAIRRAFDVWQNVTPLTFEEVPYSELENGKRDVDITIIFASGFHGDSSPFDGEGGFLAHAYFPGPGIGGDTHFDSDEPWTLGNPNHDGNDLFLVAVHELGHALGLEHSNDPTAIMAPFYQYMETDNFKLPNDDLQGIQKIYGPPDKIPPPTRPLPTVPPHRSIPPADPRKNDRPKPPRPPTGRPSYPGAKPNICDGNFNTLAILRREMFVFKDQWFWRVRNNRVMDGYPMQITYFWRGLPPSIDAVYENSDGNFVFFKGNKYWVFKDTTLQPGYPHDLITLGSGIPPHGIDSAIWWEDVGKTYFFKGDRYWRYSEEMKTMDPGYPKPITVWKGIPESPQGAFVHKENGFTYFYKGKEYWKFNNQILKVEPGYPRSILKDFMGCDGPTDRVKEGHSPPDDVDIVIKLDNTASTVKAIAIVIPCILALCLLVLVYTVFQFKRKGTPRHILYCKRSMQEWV
Sequence of Macrophage metalloelastase (P39900 whole entry): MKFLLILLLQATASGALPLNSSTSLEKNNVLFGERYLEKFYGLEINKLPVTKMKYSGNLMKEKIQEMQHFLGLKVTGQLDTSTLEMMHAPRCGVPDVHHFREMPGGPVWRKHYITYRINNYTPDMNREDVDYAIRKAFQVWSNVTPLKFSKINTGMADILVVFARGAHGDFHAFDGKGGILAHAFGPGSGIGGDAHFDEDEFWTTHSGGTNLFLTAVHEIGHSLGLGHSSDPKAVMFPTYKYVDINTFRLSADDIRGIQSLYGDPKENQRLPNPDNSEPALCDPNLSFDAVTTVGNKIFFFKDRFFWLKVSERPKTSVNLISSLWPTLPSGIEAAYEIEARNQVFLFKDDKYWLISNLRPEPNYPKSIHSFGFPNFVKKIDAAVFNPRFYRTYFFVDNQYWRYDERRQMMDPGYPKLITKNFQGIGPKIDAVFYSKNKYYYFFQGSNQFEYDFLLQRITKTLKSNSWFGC
Sequence of 72 kDa type IV collagenase (P08253 whole entry): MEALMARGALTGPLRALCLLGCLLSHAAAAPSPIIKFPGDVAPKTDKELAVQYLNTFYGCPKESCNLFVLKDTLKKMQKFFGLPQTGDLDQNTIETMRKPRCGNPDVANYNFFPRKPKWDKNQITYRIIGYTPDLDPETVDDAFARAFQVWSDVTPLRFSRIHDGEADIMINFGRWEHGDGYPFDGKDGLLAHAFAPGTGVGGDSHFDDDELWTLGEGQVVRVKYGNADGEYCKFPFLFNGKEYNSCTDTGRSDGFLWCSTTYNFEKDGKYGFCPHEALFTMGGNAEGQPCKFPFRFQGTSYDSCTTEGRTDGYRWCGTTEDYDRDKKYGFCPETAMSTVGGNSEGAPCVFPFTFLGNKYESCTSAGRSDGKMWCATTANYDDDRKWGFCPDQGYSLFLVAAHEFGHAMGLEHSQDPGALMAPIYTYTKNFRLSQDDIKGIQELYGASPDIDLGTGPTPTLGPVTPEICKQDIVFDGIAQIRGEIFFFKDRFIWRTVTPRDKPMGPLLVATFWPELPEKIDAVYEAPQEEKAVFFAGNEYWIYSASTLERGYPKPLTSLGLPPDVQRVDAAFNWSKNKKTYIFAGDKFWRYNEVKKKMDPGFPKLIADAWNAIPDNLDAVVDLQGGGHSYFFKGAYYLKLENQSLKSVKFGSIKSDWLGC

IC50 [1] | IC50 [2] | IC50 [3] | Activity [4] | Activity [5] | Activity [6] | Activity [7] | Activity [8] | Activity [10] | Activity [11] | Activity [12] | IC50 [13] | IC50 [14] | IC50 [15] | IC50 [16] | Compound | Activity [9]
2.11 µM | 9.29 µM | 0.6 µM |  |  |  |  |  |  |  |  |  |  |  |  | O=C(O)CC(Cc1ccccc1)C(=O)c1ccc(C#Cc2ccccc2)cc1 (stereo unspecified) | 
1.12 µM | 3.39 µM | 0.32 µM |  |  |  |  |  |  |  |  |  |  |  |  | O=C(O)CC(CC1CCCC1)C(=O)c1ccc(C#Cc2ccccc2)cc1 (stereo unspecified) | 
3.43 µM | 10 µM | 1.14 µM |  |  |  |  |  |  |  |  |  |  |  |  | O=C(O)CC(Cc1ccc(F)cc1)C(=O)c1ccc(C#Cc2ccccc2)cc1 (stereo unspecified) | 
0.55 µM | 1.51 µM | 0.2 µM | inactive | inactive | inactive | inactive | inactive | inactive |  |  |  |  |  |  | CCCCCCC(CC(=O)O)C(=O)c1ccc(C#Cc2ccc(Cl)cc2)cc1 (stereo unspecified) | Active
23.1 µM |  | 25.7 µM | inactive |  | inactive | inactive |  | inactive | inactive | inactive |  |  |  |  | O=C(O)CCC(=O)c1ccc(C#CCOCc2ccccc2)cc1 | 
1.66 µM | 5.41 µM | 0.45 µM |  |  |  |  |  |  |  |  |  |  |  |  | CCCCCCC(CC(=O)O)C(=O)c1ccc(C#Cc2ccccc2)cc1 (stereo unspecified) | 
3.07 µM |  | 12.5 µM | inactive |  | inactive | inactive | inactive | inactive | inactive | inactive |  |  |  |  | CCCCCCCCC#Cc1ccc(C(=O)CCC(=O)O)cc1 | 
5.74 µM |  | 7.56 µM | inactive |  | inactive | inactive | inactive | inactive | inactive | inactive |  |  |  |  | CCC(CC(=O)O)C(=O)c1ccc(C#CCOCc2ccccc2)cc1 (stereo unspecified) | 
0.44 µM | 3.6 µM | 0.48 µM | inactive |  |  |  |  | inactive |  |  | 30.6 µM | 13.9 µM | 32 µM | 18.1 µM | CCC(CC(=O)O)C(=O)c1ccc(C#Cc2ccccc2)cc1 (stereo unspecified) | 
15.4 µM |  | 24.7 µM | inactive |  | inactive | inactive | inactive | inactive | inactive | inactive |  |  |  |  | O=C(O)CCC(=O)c1ccc(C#CCO)cc1 | 
